*1 amine or outer side, *2 acyl side, *3 side chain or, on linkers, in order; H or OH if unused. Where a SMILES comes first, the peptide text is derived from it. [ ]: non-standard residue; d: D form. Phe(4-NH(5-NH2triazol-3-yl)) = Nc1nc(Nc2ccc(C[C@H](N)C(=O)O)cc2)n[nH]1; X1 = Nc1nc(Nc2ccc(C[C@@H](N[*:1])C(=O)[*:2])cc2)n[nH]1; dPhe(4-Cl) = N[C@H](Cc1ccc(Cl)cc1)C(=O)O; d2Nal = N[C@H](Cc1ccc2ccccc2c1)C(=O)O; Lys(iPr) = CC(C)NCCCC[C@H](N)C(=O)O; d3Pal = N[C@H](Cc1cccnc1)C(=O)O
Biological target: T1, Gonadotropin-releasing hormone receptor (Homo sapiens, UniProt P30968)
T1 sequence (P30968 whole entry): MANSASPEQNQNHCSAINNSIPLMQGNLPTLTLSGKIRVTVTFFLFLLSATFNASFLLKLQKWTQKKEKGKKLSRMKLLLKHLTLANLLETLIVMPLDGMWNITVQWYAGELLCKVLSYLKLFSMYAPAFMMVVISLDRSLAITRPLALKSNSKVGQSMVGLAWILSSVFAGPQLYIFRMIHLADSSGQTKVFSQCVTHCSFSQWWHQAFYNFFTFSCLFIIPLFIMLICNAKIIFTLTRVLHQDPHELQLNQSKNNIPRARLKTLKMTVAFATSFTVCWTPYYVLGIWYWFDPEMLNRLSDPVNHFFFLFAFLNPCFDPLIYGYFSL
Test: Competitive antagonism of GnRH-induced response in the reporter gene assay
Procedure, shortened: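 Same HEK293 human GnRH receptor luciferase reporter cells. Seven-point GnRH curve (10 µM to 10 pM final) run in duplicate without or with four to five increasing compound concentrations (10 min preincubation, 37 °C), then 5 h and luminescence. GnRH EC50 at each level by four-parameter logistic fit, giving pA2; mean of two determinations in duplicate.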

Kd [nM] | Structure (SMILES)
1.58 | CC(=O)N[C@H](Cc1ccc2ccccc2c1)C(=O)N[C@H](Cc1ccc(Cl)cc1)C(=O)N[C@H](Cc1cccnc1)C(=O)N[C@@H](CO)C(=O)N[C@@H](Cc1ccc(Nc2n[nH]c(N)n2)cc1)C(=O)N[C@H](Cc1ccc(Nc2n[nH]c(N)n2)cc1)C(=O)N[C@@H](CC(C)C)C(=O)N[C@@H](CCCCNC(C)C)C(=O)N1CCC[C@H]1C(=O)N[C@H](C)C(N)=O [Ac-D-Nal-[D-(pCl)Phe]-D-Pal-Ser-[Aph(Atz)]-D-[Aph(Atz)]-Leu-ILys-Pro-DAla-NH2] (Ac-[d2Nal][dPhe(4-Cl)][d3Pal]S[Phe(4-NH(5-NH2triazol-3-yl))][X1]L[Lys(iPr)]P[dA]-NH2)
0.631 | CC(=O)Nc1ccc(C[C@@H](NC(=O)[C@H](Cc2ccc(NC(=O)C3CNC(=O)N3)cc2)NC(=O)[C@H](CO)NC(=O)[C@@H](Cc2cccnc2)NC(=O)[C@@H](Cc2ccc(Cl)cc2)NC(=O)[C@@H](Cc2ccc3ccccc3c2)NC(C)=O)C(=O)N[C@@H](CC(C)C)C(=O)N[C@@H](CCCCNC(C)C)C(=O)N2CCC[C@H]2C(=O)N[C@H](C)C(N)=O)cc1 (stereo partly drawn) [Ac-D-Nal-[D-(pCl)Phe]-D-Pal-Ser-[Aph(Imz)]-D-[Aph(Ac)]-Leu-ILys-Pro-DAla-NH2]
